Measured values pooled from the literature.
Concentration: 1 µM
CDK5: Cyclin-dependent kinase 5 (CDK5, Homo sapiens, UniProt Q00535)
CDK5 with p35: Cyclin-dependent kinase 5, with p35 (CDK5, Homo sapiens, UniProt Q00535)

Cc1cc(S(=O)(=O)N[C@H]2CC[C@H](CN3CCN(c4ccc(C5CCC(=O)NC5=O)cc4F)CC3)CC2)ccc1Nc1ncc(C(F)(F)F)c(N2CCC[C@](C)(O)C2)n1 (some centres unmarked)  remaining binding (CDK5; binding, competition with immobilised ligand): 29%
CC(C)S(=O)(=O)c1ccc2nccc(Nc3ccc4sc(C5CCCC5)nc4c3)c2c1  activity vs control (CDK5 with p35; enzyme activity, inhibitor): 101%
COc1ccc2oc(-c3ccc4nc(N)oc4c3)c/c(=N\c3ccccc3NC(=O)CCN)c2c1  remaining binding (CDK5 with p35; binding): 107%
C[C@H]1CC[C@H](n2c3cnccc3c3cnc(Nc4ccc5c(n4)CCN(C(=O)CO)C5)nc32)CC1  remaining binding (CDK5; binding, competition with immobilised ligand): 26%
C=CC(=O)N1CCC([C@@H]2CCNc3c(C(N)=O)c(-c4ccc(Oc5ccccc5)cc4)nn32)CC1  inhibition (CDK5; enzyme activity, inhibitor): 7%
CNS(=O)(=O)c1ccc(Nc2ncc(C(F)(F)F)c(N3CCC[C@](C)(O)C3)n2)c(C)c1  remaining binding (CDK5; binding, competition with immobilised ligand): 13%
CN1CCN(C(=O)c2ccc(NC(=O)Nc3ccc(N(C)c4ccnc(Nc5ccc(CS(C)(=O)=O)cc5)n4)cc3)cc2)CC1  remaining binding (CDK5; binding, competition with immobilised ligand): 91%
C=CC(=O)N1CCC[C@@H](n2nc(-c3ccc(Oc4ccccc4)cc3)c3c(N)ncnc32)C1  inhibition (CDK5; enzyme activity, inhibitor): 10%
